High-throughput results: PubChem, The Scripps Research Institute Molecular Screening Center
Hits are enriched below; roughly 3.5% of the tested compounds scored in any of these assays.
TCR-CD3 inh = human TCR-CD3 binding inhibition | TAMRA-labeled TCR probe fluorescence, biochemical | inhibition, % at 9.4 µM | actives 0.37% (n = 360,000); in the data active = inhibition above about 19%;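 note: recombinant mutant TCR 2C K166C tagged with TAMRA read by polarization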
SIAE primary = blocks human sialic acid acetylesterase; inhibition, % at 9.66 µM; SIAE FP-Rh probe binding, fluorescence polarization; actives 0.69% (n = 370,000); Q9HAT2;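 active = inhibition above a cutoff: mean of compounds within the control limits plus 3 SD of those, cut at about 17% in these data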
rCAG binder = binds r(CAG) RNA repeats; r(CAG) RNA repeat, TO-PRO-1 dye displacement fluorescence; inhibition, % at 3 µM; actives 1.3% (n = 370,000);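 active = inhibition above the plate cutoff, the mean of all test compounds on that plate plus 3 SD, cut at about 35% in these data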;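 note: higher means more dye released from RNA so lower well fluorescence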
HTRA1 inhibitor = HTRA1 (human) protease inhibition. inhibition, % at 5.96 µM. actives 0.5% (n = 340,000). Q92743. recombinant HTRA1, FP-rhodamine activity-based probe, fluorescence polarization. AID 504803; in the data active = inhibition above about 36%
ABHD4 inh = inhibitors of mouse ABHD4. actives 0.54% (n = 370,000). Q8VD66. inhibition, % at 8.92 µM. purified mABHD4, FP-Rh probe fluorescence polarization;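 active = inhibition exceeding the mean over every tested compound plus 3 SD, cut at about 30% in these data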
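Assay system: wild-type mouse ABHD4 protein; compound: single nominal dose of 8.92 µM, 0.89% DMSO final; schedule: 45 min + 60 min at 25 °C; measured by: FP readout, ex 525 nm / em 598 nm; evaluation: % inhibition of FP-Rh probe binding versus controls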
PRMT1 inh = inhibitors of human PRMT1; Q99873; recombinant PRMT1, activity-based probe fluorescence polarization; inhibition, % at 2.79 µM; actives 1.3% (n = 370,000); AID 652257;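 active = inhibition above about 21% made by adding two undisclosed values, limit read from the data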
Target sequence (Q99873 whole entry, looked up): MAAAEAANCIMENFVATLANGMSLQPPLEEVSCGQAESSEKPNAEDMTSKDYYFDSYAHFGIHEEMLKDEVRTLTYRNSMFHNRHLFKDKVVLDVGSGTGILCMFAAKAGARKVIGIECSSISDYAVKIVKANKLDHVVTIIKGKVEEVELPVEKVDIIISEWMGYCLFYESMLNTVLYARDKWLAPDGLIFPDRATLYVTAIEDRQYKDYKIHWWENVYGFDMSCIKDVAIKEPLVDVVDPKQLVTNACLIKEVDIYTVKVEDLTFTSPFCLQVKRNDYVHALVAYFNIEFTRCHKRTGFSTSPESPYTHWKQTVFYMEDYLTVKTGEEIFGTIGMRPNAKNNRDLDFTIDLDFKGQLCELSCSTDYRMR
A number is an active result; i = inactive; nt = not tested or not shown.

SMILES	TCR-CD3 inh	SIAE primary	rCAG binder	HTRA1 inhibitor	ABHD4 inh	PRMT1 inh
CCOC(=O)c1c(N2C(=O)CC(Sc3ccccc3C(=O)O)C2=O)sc(C)c1C (stereo not drawn)	i	i	i	i	i	49
CCC(c1nnc(SCC(=O)NCCc2ccc(Cl)cc2Cl)o1)N(C)C (stereo not drawn)	i	i	i	i	i	21
COc1cccc(C(=O)NN=C2CCCC2)c1	i	i	i	i	i	i
Cc1ccc(-c2csc(/C(C#N)=C(\O)CN3CCN(C(=O)c4ccco4)CC3)n2)cc1	i	i	62	i	i	i
Cc1ccc(OCC(=O)c2cc(C)c(C)cc2C)c([N+](=O)[O-])n1	i	i	i	i	i	24
Cc1ccc(S(=O)(=O)N2[C@@H](c3ccc(C(C)(C)C)cc3)C(C(=O)O)=CC[C@H]2c2ccc(Cl)cc2)cc1	i	nt	89	i	i	i
Cn1cnc([N+](=O)[O-])c1Sc1nnc(-c2ccccc2)c(-c2ccccc2)n1	i	i	i	nt	i	24
N#CCCCN1C(=O)C(=C(C#N)C#N)c2ccccc21	i	i	i	i	i	24
COC(=O)c1cc(-c2ccc(-c3ccccc3)c(F)c2)c(=O)n2c1CCC2	nt	i	i	nt	i	i
CN(C)CCCN1c2ccc([N+](=O)[O-])cc2CCc2cc([N+](=O)[O-])ccc21	i	i	i	i	i	22.1
C[C@H]1[C@@H](OC(=O)Nc2ccc(C#N)cc2)CC[C@@]23CCCN2C(=O)CCC[C@@H]13	nt	i	nt	nt	i	i
[S-]c1nnc(-c2ccc(Br)cc2)n1-c1ccccc1.[Zn+2]	i	i	i	i	i	i
O=C1NC(=Nc2ccc(O)cc2)S/C1=C\C=C\c1ccco1	i	i	i	i	i	i
O=C(CCCCn1c(=O)[nH]c2ccsc2c1=O)NCc1cccnc1	i	20	i	i	i	i
CCOC(=O)N1CCN(C(=O)C[C@H]2C[C@@]3(C(=O)OC)C(=C[C@H](C4CCCC4)O[C@@H]3C)N(Cc3ccc(Cl)cc3Cl)C2=O)CC1	nt	i	i	nt	i	i
CC(C)(C)c1ccc(-c2nnc(SCc3cccc4ccccc34)n2Cc2ccco2)cc1	nt	i	i	nt	i	i
CCC(=O)N1CCN(c2ccc(NC(=O)c3ccc4c(c3)OCO4)cc2)CC1	i	101	i	i	i	i
Cc1ccc(-n2nc(C)c3c2OC(N)=C(C#N)C3c2cccs2)cc1 (stereo not drawn)	i	i	i	i	i	i
O=C(CN1CCN(c2ccc(O)cc2)CC1)Nc1ccc2c(c1)OCCO2	i	i	i	i	i	24
CCC(=O)OC1(C)C(=O)C=C2C=C(c3ccc(C#N)cc3)OC=C2C1=O (stereo not drawn)	i	i	42	i	i	i
CC(OC(=O)c1cccs1)C(=O)Nc1nc(-c2ccccc2)cs1 (stereo not drawn)	i	i	i	i	i	i
COCCCNC(=O)C[C@H]1C[C@@]2(C(=O)OC)C(=C[C@H](C(C)(C)C)O[C@@H]2C)N(Cc2cccc3ccccc23)C1=O	nt	i	i	nt	i	i
O=C(NCCO)[C@H](Cc1ccccc1)NC1(C(=O)NCCc2c[nH]c3ccccc23)CCCCC1	nt	i	nt	nt	i	i
CC(C)(C=O)C1=CC(=O)c2ccccc2C1=O	i	i	i	i	37	52
CC1CCCC(C(=O)O)N1C(=O)CCS (stereo not drawn)	i	i	i	i	i	25
SMILES	TCR-CD3 inh	SIAE primary	rCAG binder	HTRA1 inhibitor	ABHD4 inh	PRMT1 inh
Cc1ccc(C(=O)c2coc3cc([N+](=O)[O-])c(O)c([N+](=O)[O-])c23)cc1	i	i	i	i	i	26.5
Cc1c(C(=O)O)cccc1-c1ccc(/C=N/n2cnnc2)o1	i	i	i	i	i	i
C=C1C(=O)c2sccc2C(c2ccc(OC)c(OC)c2)C1COC(C)=O (stereo not drawn)	i	i	i	i	i	24.1
CC(=O)Oc1cc(O)c2c(=O)c(OC(C)=O)c(-c3ccc(OC(C)=O)c(OC(C)=O)c3)oc2c1	nt	nt	nt	50	nt	nt
O=C(Nc1ccccc1)Nc1nc2ncccn2c1-c1ccc(F)cc1	nt	i	i	nt	i	i
COc1ccc(OCC(=O)Sc2ccc(C)cc2)cc1	i	i	i	i	i	33
CCOC(=O)N1CCN(S(=O)(=O)c2ccc(C(=O)NNc3nc4cc(C)cc(C)c4s3)cc2)CC1	nt	nt	nt	50	nt	nt
O=C(Cc1ccc2c(c1)OCO2)N1CCC(n2nc(-c3ccccc3)oc2=O)CC1	nt	i	nt	nt	i	i
CN(Cc1ccccc1F)C(=O)Cn1c(-c2cncs2)nc2ccccc21	nt	i	i	nt	i	i
CCC(=O)N1CC2(CC(c3cccc(NC(=O)CC(c4ccccc4)c4ccccc4)c3)=NO2)C[C@H]1C(N)=O (stereo partly drawn)	i	i	i	i	i	i
COC(=O)c1cc(-c2ccc(C)c(C)c2)c(=O)n2c1CCC2	nt	i	i	nt	i	i
COc1ccccc1-n1ccnc(SCC(=O)NCCc2ccccc2)c1=O	i	i	i	i	i	23
Nn1c(SCC(=O)Nc2ccccc2-c2ccccc2)nnc1-c1n[nH]c2c1CCC2	nt	i	i	nt	i	i
C[C@H]1[C@@H](OC(=O)Nc2ccccc2Cl)CC[C@@]23CCCN2C(=O)CCC[C@@H]13	nt	i	nt	nt	i	i
COCCCNc1oc(COc2ccc(Cl)cc2Cl)nc1C#N	i	17	i	i	i	i
COc1ccc(/C=C2\SC(=S)N(CC(=O)OCC(=O)Nc3ccc(C)cc3Cl)C2=O)cc1	i	i	i	i	i	21
O=C(COc1ccccc1)Nc1nnc(S(=O)(=O)N2CCCC2)s1	i	i	i	i	i	i
COc1ccc(N2CSC3=C(C#N)C(c4cc(OC)ccc4OC)CC(=O)N3C2)c(OC)c1 (stereo not drawn)	nt	nt	nt	i	nt	nt
Cc1cc(C)nc(Nc2nc(=O)c3ccccc3s2)n1	i	i	i	i	i	43.6
COCC1CN(CCc2ccc(F)cc2)S(=O)(=O)c2c(OCCN3C(=O)[C@@H]4[C@H](C3=O)[C@@H]3C=C[C@H]4C3)cccc2O1 (stereo partly drawn)	i	i	i	nt	i	i
COc1ccc(O)c(/C=C2/SC(=S)N(Cc3ccccc3)C2=O)c1	i	i	i	i	i	23
Cc1ccc(OCCOc2ccc(Cl)cc2Cl)c(Br)n1	nt	i	nt	nt	i	i
Cc1cccc2cc3c(N)c(C(=O)Nc4ccc(N5CCOCC5)cc4)sc3nc12	i	i	i	i	i	i
C[C@H]1CCC/C=C/[C@@H]2C[C@H](O)C[C@H]2[C@H](O)[C@H](S(=O)c2ccc(O)cc2)CC(=O)O1 (stereo partly drawn)	i	i	i	i	i	73
COc1ccc2c(c1)-c1nc(/N=C/c3ccc(O)cc3)sc1CC2	i	i	i	i	i	36
